# According to PubChem BioAssay AID488910 (Broad Institute, 2010):
# The whole screen tested about 20,000 compounds, of which about 25 (0.1%) were called active.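 Rule for the calls: active = mean replicate protection from cytokine-induced ATP loss at least 50% and at least 75% of replicates each reaching 50%; inconclusive = meets only one of the two criteria, mean or replicate share; inactive = fails both the mean and replicate share criteria.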 The sample as a whole holds a higher share of actives than the screen did.
# Test: protection of INS-1E cells from cytokine death, primary screen, ATP luminescence, single point (AID 488910)
# Conditions: INS-1E cytokine-induced death, 48 h, at 10 µM, stronger effect = higher value, normalised: neutral wells 0, positive control 100
# How it was run: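 Test system: INS-1E rat cells | Quantity: 8000 cells per well | Medium: Phenol-red-free RPMI with 5% fetal bovine serum | Reagent: Cytokine cocktail of IFN-γ, TNF-α and IL-1β | Doses: One compound concentration, pin transfer | Timing: 48 h co-treatment, 10 min post-lysis read | Technique: Luminescent ATP assay (CellTiter-Glo)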
row,SMILES,protection from cytokine-induced ATP loss
1,C[C@H](CO)N1C[C@H](C)[C@H](CN(C)C)Oc2ccc(NC(=O)c3ccncc3)cc2CC1=O,2% (inactive)
2,C[C@@H]1CN([C@@H](C)CO)C(=O)c2cccc(NC(=O)C3CC3)c2O[C@@H]1CN(C)Cc1ccccc1,1.55% (inactive)
3,COc1ccc(CN(C)C[C@@H]2Oc3ccc(NS(=O)(=O)c4cn(C)cn4)cc3C(=O)N([C@@H](C)CO)C[C@@H]2C)cc1,7.8% (inactive)
4,O=C(NO)c1ccc(C(=O)N/N=C/c2cc(Br)cc(Br)c2O)cc1,29.8% (inactive)
5,C[C@@H]1CN([C@H](C)CO)C(=O)Cc2cc(NC(=O)c3ccncc3)ccc2O[C@@H]1CN(C)Cc1ccncc1,13.2% (inactive)
6,C[C@H]1CN([C@@H](C)CO)C(=O)c2cccc(NC(=O)NC3CCCCC3)c2O[C@H]1CN(C)CC1CCCCC1,-14.4% (inactive)
7,CN(C)CCCOc1ccc(/C=N/NC(=O)c2cccc(C(=O)NO)c2)cc1,-4.67% (inactive)
8,C[C@H](CO)N1C[C@H](C)[C@H](CN(C)C(=O)Nc2ccc(F)cc2)Oc2c(NC(=O)c3cnccn3)cccc2C1=O,8.13% (inactive)
9,O=C(O)CCCCCCC(=O)N/N=C/c1ccncc1Br,6.66% (inactive)
10,Cc1noc(C)c1NC(=O)Nc1cccc2c1O[C@H](CN(C)C(=O)Nc1ccccc1)[C@@H](C)CN([C@H](C)CO)C2=O,6.69% (inactive)
11,C[C@@H]1CN([C@H](C)CO)C(=O)Cc2cc(NC(=O)CCCCCC(=O)Nc3ccccc3N)ccc2O[C@H]1CN(C)S(=O)(=O)c1ccc(F)cc1,9.28% (inactive)
12,C[C@H](CO)N1C[C@H](C)[C@@H](CN(C)Cc2ccc(C(=O)Nc3ccccc3N)cc2)Oc2c(NC(=O)C3CC3)cccc2C1=O,-6.93% (inactive)
13,C[C@@H]1CN([C@H](C)CO)C(=O)c2cccc(NS(=O)(=O)c3ccc(Cl)cc3)c2O[C@H]1CN(C)Cc1ccc(C(F)(F)F)cc1,6.19% (inactive)
14,C[C@@H]1CN([C@@H](C)CO)C(=O)c2cc(NC(=O)Nc3cccc4ccccc34)ccc2O[C@@H]1CN(C)C(=O)Nc1cccc2ccccc12,-6.66% (inactive)
15,C[C@@H]1CCCCO[C@@H](CN(C)C(=O)CCCN(C)C)[C@@H](C)CN([C@H](C)CO)C(=O)c2cc(NC(=O)Nc3ccc(F)cc3)ccc2O1,9.84% (inactive)
16,COc1ccc(S(=O)(=O)Nc2ccc3c(c2)CC(=O)N([C@@H](C)CO)C[C@@H](C)[C@@H](CN(C)C(=O)Nc2c(C)noc2C)O3)cc1,9.17% (inactive)
